Data on seven compounds can be found in ChEMBL document CHEMBL5113552, “(-)-Epigallocatechin Gallate is a Noncompetitive Inhibitor of NAD Kinase” (ACS Med Chem Lett, 2022).

Test [1] can be described thus: Cytotoxicity against human C85 cells assessed as inhibition of cell growth. Format: functional, cell-based. Conditions: CCCL-1.
Another test has as its system CCRF-CEM. The experiment in a line: Cytotoxicity against human CCRF-CEM cells assessed as inhibition of cell growth. Format: functional, cell-based.
For another test, the system named is MOLT-4. The experiment in a line: Cytotoxicity against human MOLT-4 cells assessed as inhibition of cell growth. Format: functional, cell-based.
A further test deals with RL. The experiment in a line: Cytotoxicity against human RL cells assessed as inhibition of cell growth. Format: functional, cell-based.
For test [2], the target named is T1, NAD kinase (Homo sapiens, UniProt O95544).
T1 sequence (O95544 whole entry): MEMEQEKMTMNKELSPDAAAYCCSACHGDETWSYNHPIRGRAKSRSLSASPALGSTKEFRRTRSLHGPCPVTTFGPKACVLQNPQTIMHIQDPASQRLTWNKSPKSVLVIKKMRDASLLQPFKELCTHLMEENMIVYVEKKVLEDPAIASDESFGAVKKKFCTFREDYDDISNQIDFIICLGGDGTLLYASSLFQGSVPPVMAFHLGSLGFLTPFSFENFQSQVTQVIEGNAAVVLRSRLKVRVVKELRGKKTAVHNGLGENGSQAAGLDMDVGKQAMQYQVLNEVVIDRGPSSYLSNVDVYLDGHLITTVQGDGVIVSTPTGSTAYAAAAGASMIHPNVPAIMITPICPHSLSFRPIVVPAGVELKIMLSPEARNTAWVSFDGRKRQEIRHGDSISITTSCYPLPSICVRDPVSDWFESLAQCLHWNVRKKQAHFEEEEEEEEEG
Briefly: Inhibition of human NADK by HPLC analysis.

Test [3] deals with T1, NAD kinase. Briefly: Inhibition of NADK (unknown origin) by HPLC analysis.
The next test deals with PC-9. The experiment in a line: Cytotoxicity against human PC-9 cells harboring wild type KRAS assessed as inhibition of cell growth at 60 uM measured on day 4. The test is classed as functional, cell-based. In short, it runs like this:
(§1)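 Lung cancer cell lines (PC-9 KRAS WT, A549 KRAS G12S, H358 and H23 KRAS G12C) exposed to a range of concentrations. Growth curves were built by following cell number over days (day 4 is cited) against a DMSO control. n = 3 replicates; significance was judged at P < 0.05, 0.01 and 0.001.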

Test [4] deals with T2, NAD kinase (Homo sapiens) (UniProt O95544).
T2 sequence (whole entry): T1 sequence (O95544 whole entry)
The experiment in a line: Binding affinity to human NADK (155 to 164 residues) assessed as decrease in deuterium incorporation at 80 uM measured after 30 mins by HDX-MS analysis. The arrangement: scale not given: the % may be the effect or the level left.

Another test concerns NCI-H23. Briefly: Cytotoxicity against human H23 cells harboring KRAS G12C mutant assessed as inhibition of cell growth at 30 uM. Format: functional. The essentials: as §1
Test [5] has as its target T2, NAD kinase (Homo sapiens). Briefly: Binding affinity to human NADK (345 to 365 residues) assessed as decrease in deuterium incorporation at 80 uM measured after 30 mins by HDX-MS analysis. The arrangement: scale not given: the % may be the effect or the level left.
In the next test the test system is NCI-H358. Briefly: Cytotoxicity against human H358 cells harboring KRAS G12C mutant assessed as inhibition of cell growth at 30 uM. The test is classed as functional. In short, it runs like this: as §1
The test system of test [6] is A549. The experiment in a line: Cytotoxicity against human A549 cells harboring KRAS […] mutant assessed as inhibition of cell growth at 30 uM. Format: functional, cell-based.
The target of test [7] is T1, NAD kinase. The experiment in a line: Inhibition of NADK delta 95 kinase domain (unknown origin) at 80 uM measured after 30 mins by […].
For test [8], the target named is T1, NAD kinase. Briefly: Binding affinity to N-terminal full length NADK (unknown origin) expressed in Escherichia coli BL21(DE3) cells assessed as dissociation constant by surface plasmon resonance assay. Background: Surface plasmon resonance follows binding to a sensor surface in real time, without labels.
Test [9] concerns the target T2, NAD kinase (Homo sapiens). The experiment in a line: Binding affinity to human NADK (410 to 418 residues) assessed as decrease in deuterium incorporation at 80 uM measured after 30 mins by HDX-MS analysis. The arrangement: scale not given: the % may be the effect or the level left.
Test [10] addresses T1, NAD kinase. The experiment in a line: Non-competitive inhibition of N-terminal full length NADK (unknown origin) expressed in Escherichia coli BL21(DE3) cells by enzymatic activity assay.
Test [11] concerns A549. The experiment in a line: Cytotoxicity against human A549 cells harboring KRAS G12S mutant assessed as inhibition of cell growth at 50 uM.

Activity calls are given as the source filed them. The calls are words filed in the database; no cut-off is given here.

As to `NC(=S)c1cccnc1`, the IC50 (in test [1]; in the test with CCRF-CEM; in the test on MOLT-4; in the test on RL) was 10 µM in each case.

As for `Nc1ncnc2c1ncn2[C@@H]1O[C@H](CSSC[C@H]2O[C@@H](n3c(Br)nc4c(N)ncnc43)[C@H](O)[C@@H]2O)[C@@H](O)[C@H]1O`, the affinity at NAD kinase [2], expressed as Ki, was 6 µM.

Turning to `Nc1ncnc2c1ncn2[C@@H]1O[C@H](CSSC[C@H]2O[C@@H](n3cnc4c(N)ncnc43)[C@H](O)[C@@H]2O)[C@@H](O)[C@H]1O`, the affinity on NAD kinase [2], expressed as Ki, was 45 µM.

With `Nc1ncnc2c1nc(Br)n2[C@@H]1O[C@H](CSSC[C@H]2O[C@@H](n3c(Br)nc4c(N)ncnc43)[C@H](O)[C@@H]2O)[C@@H](O)[C@H]1O`, the Ki (commonly the equilibrium dissociation constant of an inhibitor or competing ligand from its target) at NAD kinase [2] was found to be 6 µM.

`Oc1cc(O)c2c(c1)O[C@@H](c1cc(O)c(O)c(O)c1)[C@H](O)C2` [(-)-GALLOCATECHIN]: on NAD kinase [3], the IC50 (in general, the concentration that inhibits the measured activity by half) was above 100 µM.

On NAD kinase [3], `Oc1cc(O)c2c(c1)O[C@H](c1cc(O)c(O)c(O)c1)[C@H](O)C2` [EPIGALLOCATECHIN] returned an IC50 above 100 µM.

Consider `O=C(O[C@@H]1Cc2c(O)cc(O)cc2O[C@@H]1c1cc(O)c(O)c(O)c1)c1cc(O)c(O)c(O)c1` [EPIGALOCATECHIN GALLATE], for which the result with PC-9 and with A549 [6] was Active. Further, the Activity in test [4] was found to be 12.9%; in test [5] it was 21.1%; in test [9], 21.8%. The inhibition at 30 µM in the test with NCI-H23 and with NCI-H358 was 100% in each case. At NAD kinase [7], this compound returned an IC50 of 0.96 µM. Besides, the Kd (usually the concentration at which binding is half-saturated) at NAD kinase [8] was 1.78 µM. At NAD kinase [10], this compound displayed a Ki of 3.28 µM. Besides, the inhibition (usually the percentage by which the read-out fell short of the control) at 50 µM in the test with A549 [11] was 100%.
